Reference: PMC4278051 (Journal of Breast Cancer, 2014)

How the values were obtained:
TRPV1 [1] = target: T1, TRPV1 (Homo sapiens, UniProt Q8NER1); experiment: ^45Ca^2+ uptake assay, stimulation by agonists in MCF-7; format: cell-based; details: for E max of Ca^2+ uptake: 20 minutes at 37℃, 10^-11-10^-3 M, n=4
MCF-7 cells = experiment: MTT reduction proliferation assay; format: cell-based, human; details: 2, 24, 48 and 72 hours; for MCF-7 cell growth rate / viability compared to the controls (MTT): increasing concentrations (10^-10-10^-4 M capsaicin, capsazepine; 10^-10-10^-6 M RTX, 5-I-RTX), p<0.05, n=6
Outline: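 MCF-7 cells grown in DMEM with 20% FBS were seeded at 5×10^3 cells/100 µL in 96-well plates. Cells were exposed to test compound at increasing concentrations (10-10 up to 10^-4 or 10^-6 M, by compound) and assayed at 2, 24, 48 and 72 h. MTT was added for 4 h at 37 °C, 5% CO2, and formazan was dissolved in DMSO for 10 min at RT. OD was read at 570 nm (n=6, mean±SEM) and analysed by Kruskal-Wallis with Dunn post-test.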

[2] = target: transient receptor potential vanilloid 1 (Homo sapiens, UniProt Q8NER1); experiment: Competition; details: inhibition of 1.2 nM ^3[H]RTX binding, MCF-7 membranes, Cheng-Prussoff
Sequence of transient receptor potential vanilloid 1 (Q8NER1 whole entry): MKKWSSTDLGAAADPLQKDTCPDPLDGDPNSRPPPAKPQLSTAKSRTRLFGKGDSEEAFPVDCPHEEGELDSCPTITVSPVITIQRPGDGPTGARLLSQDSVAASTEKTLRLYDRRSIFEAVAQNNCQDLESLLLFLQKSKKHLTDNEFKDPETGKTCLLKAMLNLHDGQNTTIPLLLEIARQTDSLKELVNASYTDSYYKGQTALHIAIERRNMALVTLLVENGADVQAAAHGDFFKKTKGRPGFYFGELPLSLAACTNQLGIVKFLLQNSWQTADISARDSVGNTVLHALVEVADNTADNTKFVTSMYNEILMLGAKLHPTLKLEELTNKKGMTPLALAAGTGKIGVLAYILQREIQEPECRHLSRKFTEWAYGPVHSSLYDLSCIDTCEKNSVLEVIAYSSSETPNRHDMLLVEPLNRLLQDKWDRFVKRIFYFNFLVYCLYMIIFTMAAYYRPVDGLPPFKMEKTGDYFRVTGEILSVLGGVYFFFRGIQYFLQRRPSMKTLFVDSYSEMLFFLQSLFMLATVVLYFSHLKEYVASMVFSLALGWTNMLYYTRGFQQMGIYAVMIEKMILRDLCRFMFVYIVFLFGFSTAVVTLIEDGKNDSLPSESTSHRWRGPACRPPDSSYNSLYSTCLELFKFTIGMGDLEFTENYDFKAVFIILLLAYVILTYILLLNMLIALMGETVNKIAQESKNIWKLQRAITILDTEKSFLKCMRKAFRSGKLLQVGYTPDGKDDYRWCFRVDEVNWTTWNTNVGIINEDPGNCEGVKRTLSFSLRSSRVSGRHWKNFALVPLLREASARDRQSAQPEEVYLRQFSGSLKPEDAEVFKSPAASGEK

TRPV1 [3] = details: ref 23 (Rigoni et al.); cited from earlier work
TRPV1 [4] = target: T1, TRPV1; experiment: Inhibition of RTX induced ^45Ca^2+ uptake by antagonists in MCF-7; format: cell-based; details: in the presence of RTX 2 nM, n=4

T1 sequence (Q8NER1 whole entry): as above

Row | Compound | E max of Ca^2+ uptake (TRPV1 [1]; ^45Ca^2+ uptake) [cpm] | MCF-7 cell growth rate / viability compared to the controls (MTT) (MCF-7 cells) | EC50 (TRPV1 [1]) [nM] | Time dependence of MCF-7 growth inhibition (MTT) (MCF-7 cells) | Agonist character at TRPV1 expressed in MCF-7, from E max of calcium uptake (TRPV1 [1]; ^45Ca^2+ uptake) | Ki [2] [nM] | Potency relative to the antagonist capsazepine (times more potent) (TRPV1 [3]) | E max of Ca^2+ influx inhibition (TRPV1 [4]) [%]
1 | COc1cc(CNC(=O)CCCC/C=C/C(C)C)ccc1O [Capsaicin, capsaicin] | 478.8 | significant decrease | – | – | – | – | – | –
2 | C=C(C)[C@]12C[C@@H](C)[C@@]34O[C@](Cc5ccccc5)(O[C@@H]1[C@@H]3C=C(COC(=O)Cc1ccc(O)c(OC)c1)C[C@]1(O)C(=O)C(C)=C[C@@H]41)O2 [RTX, resiniferatoxin] | 777.0 | significant decrease | 24 | time-dependent behavior | – | – | – | –
3 | Oc1cc2c(cc1O)CN(C(=S)NCCc1ccc(Cl)cc1)CCC2 [Capsazepine, capsazepine] | – | significant decrease | – | – | – | – | – | –
4 | CCCCC/C=C\C/C=C\C/C=C\C/C=C\CCCC(=O)NCCO [Anandamide, anandamide] | 557.0 | – | 110 | – | full agonist | – | – | –
5 | C=C(C)[C@]12C[C@@H](C)[C@@]34O[C@](Cc5ccccc5)(O[C@@H]1[C@@H]3C=C(COC(=O)Cc1cc(I)c(O)c(OC)c1)C[C@]1(O)C(=O)C(C)=C[C@@H]41)O2 [5-I-RTX, 5-iodoresiniferatoxin] | – | significant decrease | – | – | – | 0.056 | 20 | 108.3
